Activity calls are given as the source filed them. The rule behind the calls is not given here.
How the values were obtained:
[1] = AUC/dose in Wistar Hannover rat at 0.3 to 0.5 mg/kg, iv by LC-MS/MS analysis; format: ADME, organism-based; conditions: in vivo, dose 0.3-0.5 mg/kg, time <=24 hrs
Outline: (§1)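 Male Wistar Hannover rats, catheterized under isoflurane; one day later iv injection into lateral tail vein at 0.3 to 0.5 mg/kg in plasma containing 2% DMSO. Blood sampled via catheter from 0.033 to 24 h. Plasma precipitated with acetonitrile, analysed by LC-MS/MS (10 mM ammonium acetate pH 3.0/acetonitrile gradient). PK parameters calculated from plasma concentrations.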

[2] = target: Plasminogen (Homo sapiens) (UniProt P00747); assay: Inhibition of purified human plasma plasmin up to 20 uM using MeOSuc-Ala-Phe-Lys-AMC substrate incubated for 30 mins by fluorescence based assay; conditions: dose microM <=20, time 30.0 min
Outline: (§2)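 Final levels: thrombin 0.02 nM; FXa 1.3 nM; FXIa 0.15 nM; plasmin 1.2 nM (substrate 50 μM); tPA 2 nM; kallikrein 0.2 nM; trypsin 0.1 nM; other AMC substrates 5 μM. FVIIa 0.5 pM coupled with tissue factor, factor X 12 nM, FXa substrate 50 μM.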

Trypsin (Homo sapiens) = Trypsin (Homo sapiens) (UniProt P07477+P07478+P35030); assay: Inhibition of purified human plasma trypsin up to 20 uM using Boc-Ile-Glu-Gly-Arg-AMC substrate incubated for 30 mins by fluorescence based assay; format: protein assay; conditions: dose microM <=20, time 30.0 min; outline: as §2
[3] = Protein binding in human plasma; format: ADME, cell-free; conditions: read-out: PPB (converted)
[4] = target: T1, Nuclear receptor subfamily 1 group I member 2 (Homo sapiens, UniProt O75469); assay: Activation of human PXR human hepatocytes assessed as induction of CYP3A4 mRNA expression incubated for 48 hrs by qPCR analysis; format: ADME, tissue-based, Hepatocyte
T1 sequence (O75469 whole entry): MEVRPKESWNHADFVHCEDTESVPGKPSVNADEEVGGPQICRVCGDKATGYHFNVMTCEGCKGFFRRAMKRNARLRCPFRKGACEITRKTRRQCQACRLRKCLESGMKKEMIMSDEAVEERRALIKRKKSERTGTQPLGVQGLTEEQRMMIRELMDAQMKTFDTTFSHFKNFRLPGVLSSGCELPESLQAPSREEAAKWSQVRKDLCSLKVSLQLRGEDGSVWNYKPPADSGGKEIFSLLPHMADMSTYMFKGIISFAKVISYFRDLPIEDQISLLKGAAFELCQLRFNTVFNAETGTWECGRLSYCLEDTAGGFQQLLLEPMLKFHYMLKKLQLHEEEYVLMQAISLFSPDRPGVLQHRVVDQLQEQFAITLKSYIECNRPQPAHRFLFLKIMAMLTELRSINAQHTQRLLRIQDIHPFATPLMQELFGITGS
Outline: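 Human hepatocytes in collagen sandwich, cultured 1 d, then treated with eight 1:3 serial concentrations for 2 consecutive days with daily media change. mRNA isolated on magnetic beads, reverse transcribed, and quantified by TaqMan qRT-PCR against actin/tubulin. Fold induction over vehicle by ΔΔCt; NOEL reported.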

[5] = Volume of distribution at steady state in Wistar Hannover rat at 0.3 to 0.5 mg/kg, iv by LC-MS/MS analysis; format: ADME, organism-based; conditions: in vivo, dose 0.3-0.5 mg/kg, time <=24 hrs, read-out: Vdss; outline: as §1
Prothrombin = Prothrombin (Rattus norvegicus, UniProt P18292); assay: Inhibition of thrombin in rat plasma; format: cell-free
Rattus norvegicus = assay: Antithrombotic activity in HsdCpd:WU rat model of arteriovenous shunt model assessed as reduction in thrombus weight at 0.6 to 6 mg/kg/hr, iv; format: functional, organism-based; conditions: dose mg/kg/hr 0.6-6
Outline: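 Fasting male HsdCpd:WU rats, 300−350 g, anesthetized with Inactin (150−180 mg/kg). Jugular vein and carotid artery linked by a 10 cm PE 60 shunt. Shunt opened 20 min after iv bolus for 15 min; thrombus on nylon thread weighed.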

[6] = target: Coagulation factor X (Homo sapiens) (UniProt P00742); assay: Inhibition of purified human plasma factor-10a up to 20 uM using Boc-Ile-Glu-Gly-Arg-AMC substrate incubated for 30 mins by fluorescence based assay; conditions: dose microM <=20, time 30.0 min; outline: as §2
[7] = target: T2, Coagulation factor VII (Homo sapiens) (UniProt P08709); assay: Inhibition of purified human plasma factor-7a up to 20 uM incubated for 30 mins by fluorescence based based coupled protease reaction assay; conditions: dose microM <=20, time 30.0 min; outline: as §2
T2 sequence (whole entry): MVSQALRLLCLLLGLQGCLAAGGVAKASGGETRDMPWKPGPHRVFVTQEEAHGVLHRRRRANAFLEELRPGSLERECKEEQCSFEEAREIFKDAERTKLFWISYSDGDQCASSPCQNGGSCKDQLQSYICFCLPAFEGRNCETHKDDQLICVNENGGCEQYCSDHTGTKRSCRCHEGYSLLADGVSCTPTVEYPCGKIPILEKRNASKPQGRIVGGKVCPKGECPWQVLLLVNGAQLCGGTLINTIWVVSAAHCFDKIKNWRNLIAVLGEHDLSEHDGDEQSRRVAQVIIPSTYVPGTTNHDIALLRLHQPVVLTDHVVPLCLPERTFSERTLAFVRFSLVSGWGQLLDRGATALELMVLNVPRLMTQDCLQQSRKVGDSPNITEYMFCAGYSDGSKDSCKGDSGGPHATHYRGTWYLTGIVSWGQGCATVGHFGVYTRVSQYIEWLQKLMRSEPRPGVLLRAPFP

[8] = Oral bioavailability in Wistar Hannover rat at 1 mg/kg by LC-MS/MS analysis; format: ADME, organism-based; conditions: in vivo, time <=24 hrs
Outline: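 Catheterized male Wistar Hannover rats dosed by gavage at 1 mg/kg in 10% ethanol/40% PEG/50% water. Blood taken via catheter at 0.083 to 24 h. Plasma precipitated with acetonitrile and analysed by LC-MS/MS. Bioavailability derived against iv dosing at 0.3 to 0.5 mg/kg.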

[9] = target: Coagulation factor XI (Homo sapiens) (UniProt P03951); assay: Inhibition of purified human plasma factor-11a up to 20 uM using Boc-Glu(OBzl)-Ala-Arg-AMC substrate incubated for 30 mins by fluorescence based assay; conditions: dose microM <=20, time 30.0 min; outline: as §2
[10] = Inhibition of thrombin in dog plasma; format: cell-free; conditions: Canis lupus familiaris
[11] = Terminal half-life in orally dosed healthy human; format: ADME, organism-based; conditions: in vivo, po, read-out: beta t1/2 (converted)
[12] = MRT in Wistar Hannover rat at 0.3 to 0.5 mg/kg, iv by LC-MS/MS analysis; format: ADME, organism-based; conditions: in vivo, dose 0.3-0.5 mg/kg, time <=24 hrs; outline: as §1
[13] = Protein binding in rat plasma; format: ADME, cell-free; conditions: read-out: PPB (converted)
[14] = Permeability from apical to basolateral side in human Caco2 cells incubated for 2 hrs by LC-MS/MS analysis; format: ADME, cell-based; conditions: Caco-2
Outline: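 Caco-2 cells grown 15 d on 0.4 μm inserts, TEER ≥600 Ω. Compound (DMSO stock diluted 100-fold) in HBSS pH 7.4 with 10 mM HEPES and 20 mM glucose, added apically or basolaterally. Incubated 2 h at 37 °C and analysed by LC-MS/MS. Papp = (Vr/P0)·(1/S)·(P2/t); mean and SD.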

Chain of Coagulation factor X (Homo sapiens) (P00742 41-179 limits assumed): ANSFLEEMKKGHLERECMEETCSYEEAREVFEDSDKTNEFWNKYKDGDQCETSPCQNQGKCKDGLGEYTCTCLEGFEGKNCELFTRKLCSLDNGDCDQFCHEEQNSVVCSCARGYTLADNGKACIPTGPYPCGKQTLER
Chain of Coagulation factor X (Homo sapiens) (P00742 235-488 limits assumed): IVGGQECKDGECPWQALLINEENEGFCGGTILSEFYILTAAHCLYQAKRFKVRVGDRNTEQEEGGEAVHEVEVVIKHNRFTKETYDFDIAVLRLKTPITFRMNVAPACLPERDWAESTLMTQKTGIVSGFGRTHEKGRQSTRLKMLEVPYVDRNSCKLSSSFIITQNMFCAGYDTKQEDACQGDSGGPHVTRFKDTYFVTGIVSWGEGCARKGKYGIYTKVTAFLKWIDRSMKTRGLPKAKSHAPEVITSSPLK
Chain of Coagulation factor XI (Homo sapiens) (P03951 19-387 limits assumed): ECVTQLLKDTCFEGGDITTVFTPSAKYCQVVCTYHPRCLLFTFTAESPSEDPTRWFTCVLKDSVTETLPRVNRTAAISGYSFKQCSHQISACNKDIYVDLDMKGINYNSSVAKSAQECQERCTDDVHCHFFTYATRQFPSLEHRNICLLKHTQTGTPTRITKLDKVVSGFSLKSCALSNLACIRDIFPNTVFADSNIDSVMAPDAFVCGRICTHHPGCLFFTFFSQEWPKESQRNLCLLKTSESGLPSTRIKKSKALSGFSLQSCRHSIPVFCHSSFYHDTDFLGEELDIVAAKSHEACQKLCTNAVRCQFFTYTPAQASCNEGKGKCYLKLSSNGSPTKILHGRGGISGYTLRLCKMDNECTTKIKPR
Chain of Coagulation factor XI (Homo sapiens) (P03951 388-625 limits assumed): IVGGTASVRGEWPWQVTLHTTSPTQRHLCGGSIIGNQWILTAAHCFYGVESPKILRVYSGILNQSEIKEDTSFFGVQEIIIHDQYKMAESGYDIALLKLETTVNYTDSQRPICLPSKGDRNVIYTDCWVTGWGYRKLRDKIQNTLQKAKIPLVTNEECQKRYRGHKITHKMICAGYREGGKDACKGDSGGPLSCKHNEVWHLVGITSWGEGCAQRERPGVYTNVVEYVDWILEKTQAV
Chain of Plasminogen (Homo sapiens) (P00747 97-580 limits assumed): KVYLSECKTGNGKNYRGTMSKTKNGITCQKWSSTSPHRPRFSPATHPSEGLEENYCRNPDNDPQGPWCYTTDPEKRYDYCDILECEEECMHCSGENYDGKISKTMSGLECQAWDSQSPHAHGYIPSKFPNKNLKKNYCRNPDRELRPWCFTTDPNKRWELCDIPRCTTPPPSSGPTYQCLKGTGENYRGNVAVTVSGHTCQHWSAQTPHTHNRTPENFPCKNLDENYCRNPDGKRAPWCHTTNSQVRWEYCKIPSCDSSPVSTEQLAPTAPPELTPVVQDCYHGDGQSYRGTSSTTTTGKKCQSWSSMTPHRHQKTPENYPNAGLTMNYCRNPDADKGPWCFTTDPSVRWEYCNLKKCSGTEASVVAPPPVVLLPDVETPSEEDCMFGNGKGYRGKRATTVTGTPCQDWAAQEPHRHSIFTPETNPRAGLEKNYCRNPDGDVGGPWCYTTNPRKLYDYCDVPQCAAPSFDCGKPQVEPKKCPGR
Chain of Plasminogen (Homo sapiens) (P00747 581-810 limits assumed): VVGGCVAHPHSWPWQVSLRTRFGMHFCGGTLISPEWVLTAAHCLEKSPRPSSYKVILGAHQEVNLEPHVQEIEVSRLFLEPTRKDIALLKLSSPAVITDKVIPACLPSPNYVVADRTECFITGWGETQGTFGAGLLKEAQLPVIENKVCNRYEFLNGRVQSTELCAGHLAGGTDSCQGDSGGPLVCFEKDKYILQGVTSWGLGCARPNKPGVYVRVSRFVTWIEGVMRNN

AUC/dose [1]: 0.34 kg·h/L
inhibition [2]: inactive
inhibition (Trypsin (Homo sapiens)): inactive
fraction unbound [3]: 0.22
Vd [5]: 3.5 L/kg
IC50 (Prothrombin): 10 nM
inhibition [6]: inactive
inhibition [7]: inactive
bioavailability [8]: 38%
inhibition [9]: inactive
IC50 [10]: 6.5 nM
half-life [11]: 9.5 h
MRT [12]: 1.2 h
fraction unbound [13]: 0.22
Papp A→B at 2 h [14]: 13.1 ×10⁻⁶ cm/s
Structure (SMILES): COc1cc(C(=O)N2C[C@H](C)OC[C@@H]2CCO)cc2nc(N[C@H](CF)c3cccc(Cl)c3)oc12
NOAEL [4]: > 10000 ng/mL
Activity (Rattus norvegicus): Dose-dependent effect

Source: ChEMBL document CHEMBL4665889, “Design, Synthesis, and Pharmacological Characterization of a Neutral, Non-Prodrug Thrombin Inhibitor with Good Oral Pharmacokinetics” (J Med Chem, 2020)
